Assay results as given in ChEMBL document CHEMBL1147748, “Overlapping, nonidentical binding sites of different classes of nonpeptide antagonists for the human gonadotropin-releasing hormone receptor” (J Med Chem, 2006).

Key:
[1] = target: Gonadotropin-releasing hormone receptor (Homo sapiens, UniProt P30968, S203Q); assay: Displacement of [125I]-His5, D-Tyr6]GnRH from mutant GnRHR, GnRHR S203Q
[2] = target: Gonadotropin-releasing hormone receptor (Homo sapiens, UniProt P30968, S203E); assay: Displacement of [125I]-His5, D-Tyr6]GnRH from mutant GnRHR, GnRHR S203E
[3] = target: Gonadotropin-releasing hormone receptor (Homo sapiens, UniProt P30968, L112A); assay: Displacement of [125I]-His5, D-Tyr6]GnRH from mutant GnRHR, GnRHR L112A
In short: (§1)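 Human GnRH-R (wild type or site-directed point mutant) was transiently expressed in COS-7 cells by electroporation, with cells cultured 36-48 h before membranes were prepared. Membranes (5-20 µg per point) were incubated 2 h at room temperature with 0.3 nM tracer and varying competitor in HEPES pH 7.5, 150 mM NaCl, 0.1% BSA, then filtered and counted.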

[4] = target: Gonadotropin-releasing hormone receptor (Homo sapiens, UniProt P30968, S186D); assay: Displacement of [125I]-His5, D-Tyr6]GnRH from mutant GnRHR, GnRHR S186D
[5] = target: Gonadotropin-releasing hormone receptor (Homo sapiens, UniProt P30968, L300V); assay: Displacement of [125I]-His5, D-Tyr6]GnRH from mutant GnRHR, GnRHR L300V; in short: as §1
[6] = target: Gonadotropin-releasing hormone receptor (Homo sapiens, UniProt P30968, L112K); assay: Displacement of [125I]-His5, D-Tyr6]GnRH from mutant GnRHR, GnRHR L112K; in short: as §1
[7] = target: Gonadotropin-releasing hormone receptor (Homo sapiens, UniProt P30968, D293E); assay: Displacement of [125I]-His5, D-Tyr6]GnRH from mutant GnRHR, GnRHR D293E; in short: as §1
[8] = target: Gonadotropin-releasing hormone receptor (Homo sapiens, UniProt P30968, Y284L); assay: Displacement of [125I]-His5, D-Tyr6]GnRH from mutant GnRHR, GnRHR Y284L
[9] = target: Gonadotropin-releasing hormone receptor (Homo sapiens, UniProt P30968, S118A); assay: Displacement of [125I]-His5, D-Tyr6]GnRH from mutant GnRHR, GnRHR S118A
[10] = target: Gonadotropin-releasing hormone receptor (Homo sapiens, UniProt P30968, S124A); assay: Displacement of [125I]-His5, D-Tyr6]GnRH from mutant GnRHR, GnRHR S124A
[11] = target: Gonadotropin-releasing hormone receptor (Homo sapiens, UniProt P30968, D302N); assay: Displacement of [125I]-His5, D-Tyr6]GnRH from mutant GnRHR, GnRHR D302N; in short: as §1
[12] = target: Gonadotropin-releasing hormone receptor (Homo sapiens, UniProt P30968, L112F); assay: Displacement of [125I]-His5, D-Tyr6]GnRH from mutant GnRHR, GnRHR L112F; in short: as §1
[13] = target: Gonadotropin-releasing hormone receptor (Homo sapiens, UniProt P30968, Q189A); assay: Displacement of [125I]-His5, D-Tyr6]GnRH from mutant GnRHR, GnRHR Q189A; in short: as §1
[14] = target: Gonadotropin-releasing hormone receptor (Homo sapiens, UniProt P30968, Y290L); assay: Displacement of [125I]-His5, D-Tyr6]GnRH from mutant GnRHR, GnRHR Y290L
[15] = target: Gonadotropin-releasing hormone receptor (Homo sapiens, UniProt P30968, H182A); assay: Displacement of [125I]-His5, D-Tyr6]GnRH from mutant GnRHR, GnRHR H182A; in short: as §1
[16] = target: Gonadotropin-releasing hormone receptor (Homo sapiens, UniProt P30968, N305D); assay: Displacement of [125I]-His5, D-Tyr6]GnRH from mutant GnRHR, GnRHR N305D; in short: as §1
[17] = target: Gonadotropin-releasing hormone receptor (Homo sapiens, UniProt P30968, S168I); assay: Displacement of [125I]-His5, D-Tyr6]GnRH from mutant GnRHR, GnRHR S168I
[18] = target: Gonadotropin-releasing hormone receptor (Homo sapiens, UniProt P30968, K115Q); assay: Displacement of [125I]-His5, D-Tyr6]GnRH from mutant GnRHR, GnRHR K115Q; in short: as §1
[19] = target: Gonadotropin-releasing hormone receptor (Homo sapiens, UniProt P30968, E295K); assay: Displacement of [125I]-His5, D-Tyr6]GnRH from mutant GnRHR, GnRHR E295K; in short: as §1
[20] = target: Gonadotropin-releasing hormone receptor (Homo sapiens, UniProt P30968, L300K); assay: Displacement of [125I]-His5, D-Tyr6]GnRH from mutant GnRHR, GnRHR L300K; in short: as §1
[21] = target: Gonadotropin-releasing hormone receptor (Homo sapiens, UniProt P30968, N305A); assay: Displacement of [125I]-His5, D-Tyr6]GnRH from mutant GnRHR, GnRHR N305A; in short: as §1
[22] = target: Gonadotropin-releasing hormone receptor (Homo sapiens, UniProt P30968, Q208D); assay: Displacement of [125I]-His5, D-Tyr6]GnRH from mutant GnRHR, GnRHR Q208D
[23] = target: Gonadotropin-releasing hormone receptor (Homo sapiens, UniProt P30968, D302Q); assay: Displacement of [125I]-His5, D-Tyr6]GnRH from mutant GnRHR, GnRHR D302Q; in short: as §1
[24] = target: Gonadotropin-releasing hormone receptor (Homo sapiens, UniProt P30968, K121A); assay: Displacement of [125I]-His5, D-Tyr6]GnRH from mutant GnRHR, GnRHR K121A; in short: as §1
[25] = target: Gonadotropin-releasing hormone receptor (Homo sapiens, UniProt P30968, E111A); assay: Displacement of [125I]-His5, D-Tyr6]GnRH from mutant GnRHR, GnRHR E111A; in short: as §1
[26] = target: Gonadotropin-releasing hormone receptor (Homo sapiens, UniProt P30968, A50T); assay: Displacement of [125I]-His5, D-Tyr6]GnRH from mutant GnRHR, GnRHR A50T; in short: as §1
[27] = target: Gonadotropin-releasing hormone receptor (Homo sapiens, UniProt P30968, E295Q); assay: Displacement of [125I]-His5, D-Tyr6]GnRH from mutant GnRHR, GnRHR E295Q; in short: as §1
[28] = target: Gonadotropin-releasing hormone receptor (Homo sapiens, UniProt P30968, S118N); assay: Displacement of [125I]-His5, D-Tyr6]GnRH from mutant GnRHR, GnRHR S118N
[29] = target: Gonadotropin-releasing hormone receptor (Homo sapiens, UniProt P30968, H182E); assay: Displacement of [125I]-His5, D-Tyr6]GnRH from mutant GnRHR, GnRHR H182E; in short: as §1
[30] = target: Gonadotropin-releasing hormone receptor (Homo sapiens, UniProt P30968, H306K); assay: Displacement of [125I]-His5, D-Tyr6]GnRH from mutant GnRHR, GnRHR H306K; in short: as §1

Sequence of Gonadotropin-releasing hormone receptor (Homo sapiens, UniProt P30968, Q208D) (P30968 whole entry Q208D): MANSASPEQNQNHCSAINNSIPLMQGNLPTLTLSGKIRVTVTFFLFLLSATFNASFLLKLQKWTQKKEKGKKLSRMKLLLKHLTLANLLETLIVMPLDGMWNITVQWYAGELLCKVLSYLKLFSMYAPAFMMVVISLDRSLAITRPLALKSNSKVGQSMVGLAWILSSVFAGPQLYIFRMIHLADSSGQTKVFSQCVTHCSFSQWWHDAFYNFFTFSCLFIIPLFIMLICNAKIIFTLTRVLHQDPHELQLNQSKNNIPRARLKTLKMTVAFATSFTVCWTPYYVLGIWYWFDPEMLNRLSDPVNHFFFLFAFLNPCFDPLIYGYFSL
Sequence of Gonadotropin-releasing hormone receptor (Homo sapiens, UniProt P30968, L112K) (P30968 whole entry L112K): as the sequence (P30968 whole entry Q208D) above, with L112K, D208Q counted along it
Sequence of Gonadotropin-releasing hormone receptor (Homo sapiens, UniProt P30968, S203E) (P30968 whole entry S203E): as the sequence (P30968 whole entry Q208D) above, with S203E, D208Q counted along it
Sequence of Gonadotropin-releasing hormone receptor (Homo sapiens, UniProt P30968, E295K) (P30968 whole entry E295K): as the sequence (P30968 whole entry Q208D) above, with D208Q, E295K counted along it
Sequence of Gonadotropin-releasing hormone receptor (Homo sapiens, UniProt P30968, D302N) (P30968 whole entry D302N): as the sequence (P30968 whole entry Q208D) above, with D208Q, D302N counted along it
Sequence of Gonadotropin-releasing hormone receptor (Homo sapiens, UniProt P30968, E111A) (P30968 whole entry E111A): as the sequence (P30968 whole entry Q208D) above, with E111A, D208Q counted along it
Sequence of Gonadotropin-releasing hormone receptor (Homo sapiens, UniProt P30968, D293E) (P30968 whole entry D293E): as the sequence (P30968 whole entry Q208D) above, with D208Q, D293E counted along it
Sequence of Gonadotropin-releasing hormone receptor (Homo sapiens, UniProt P30968, S124A) (P30968 whole entry S124A): as the sequence (P30968 whole entry Q208D) above, with S124A, D208Q counted along it
Sequence of Gonadotropin-releasing hormone receptor (Homo sapiens, UniProt P30968, L300K) (P30968 whole entry L300K): as the sequence (P30968 whole entry Q208D) above, with D208Q, L300K counted along it
Sequence of Gonadotropin-releasing hormone receptor (Homo sapiens, UniProt P30968, S203Q) (P30968 whole entry S203Q): as the sequence (P30968 whole entry Q208D) above, with S203Q, D208Q counted along it
Sequence of Gonadotropin-releasing hormone receptor (Homo sapiens, UniProt P30968, Y284L) (P30968 whole entry Y284L): as the sequence (P30968 whole entry Q208D) above, with D208Q, Y284L counted along it
Sequence of Gonadotropin-releasing hormone receptor (Homo sapiens, UniProt P30968, S118A) (P30968 whole entry S118A): as the sequence (P30968 whole entry Q208D) above, with S118A, D208Q counted along it
Sequence of Gonadotropin-releasing hormone receptor (Homo sapiens, UniProt P30968, H182E) (P30968 whole entry H182E): as the sequence (P30968 whole entry Q208D) above, with H182E, D208Q counted along it
Sequence of Gonadotropin-releasing hormone receptor (Homo sapiens, UniProt P30968, N305A) (P30968 whole entry N305A): as the sequence (P30968 whole entry Q208D) above, with D208Q, N305A counted along it

IC50 [1] [nM] | IC50 [2] [nM] | IC50 [3] [nM] | IC50 [4] [nM] | IC50 [5] [nM] | IC50 [6] [nM] | IC50 [7] [nM] | IC50 [8] [nM] | IC50 [9] [nM] | IC50 [10] [nM] | IC50 [11] [nM] | IC50 [12] [nM] | IC50 [13] [nM] | IC50 [14] [nM] | IC50 [15] [nM] | IC50 [16] [nM] | IC50 [17] [nM] | IC50 [18] [nM] | IC50 [19] [nM] | IC50 [20] [nM] | SMILES | other results
15.7 | 15.1 | 22.4 | 11.3 | 164 | 24.2 | 27.2 | 277 | 46.8 | 21.3 | 27.3 | 29.5 | 10 | 202 | 3.7 | 46.5 | 15.2 | 27 | 9.6 | 277 | COc1c(C)cc(-c2[nH]c3ccc(C(C)(C)C(=O)N(CC(C)C)CC(C)C)cc3c2[C@H](C)CNCCc2ccccc2)cc1C | IC50 [21]: 3.7 nM; IC50 [22]: 16.2 nM; IC50 [23]: 20.6 nM; IC50 [24]: 82.3 nM; IC50 [25]: 5.4 nM; IC50 [26]: 17.8 nM; IC50 [27]: 15.2 nM; IC50 [28]: 63.7 nM; IC50 [29]: 7.6 nM; IC50 [30]: 101 nM
2.9 | 2.9 | 2.5 | 3.1 | 6.5 | 3.5 | 6.1 | 186 | 3.3 | 3.9 | 16.5 | 2.7 | 2.4 | 951 | 6.6 | 41.1 | 3.8 | 8.2 | 3.1 | 35.3 | CC(C)C[C@H](NC(=O)[C@@H](Cc1ccc(O)cc1)NC(=O)[C@H](Cc1c[nH]cn1)NC(=O)[C@H](CO)NC(=O)[C@H](Cc1c[nH]c2ccccc12)NC(=O)[C@H](Cc1c[nH]cn1)NC(=O)[C@@H]1CCC(=O)N1)C(=O)N[C@@H](CCCN=C(N)N)C(=O)N1CCC[C@H]1C(=O)NCC(N)=O | IC50 [21]: 12.7 nM; IC50 [22]: 10.1 nM; IC50 [23]: 26.5 nM; IC50 [24]: 267 nM; IC50 [25]: 4.6 nM; IC50 [26]: 3.6 nM; IC50 [27]: 2.4 nM; IC50 [28]: 1.1 nM; IC50 [29]: 3.6 nM; IC50 [30]: 66.2 nM
